Calls of active or inactive are those of the source. The calls are words filed in the database; no cut-off is given here.
Experiments:
[1] = Clearance in Sprague-Dawley rat at 1 mg/kg, po; format: ADME, organism-based; details: in vivo
[2] = Displacement of [3H]-Iloprost from human LTB4 receptor assessed as inhibition constant incubated for 2 hrs by TopCount NXT counter based analysis
[3] = target: Prostaglandin F2-alpha receptor (Homo sapiens, UniProt P43088); assay: Displacement of [3H]-Iloprost from human FP receptor assessed as inhibition constant incubated for 2 hrs by TopCount NXT counter based analysis
Prostaglandin F2-alpha receptor, sequence (P43088 whole entry): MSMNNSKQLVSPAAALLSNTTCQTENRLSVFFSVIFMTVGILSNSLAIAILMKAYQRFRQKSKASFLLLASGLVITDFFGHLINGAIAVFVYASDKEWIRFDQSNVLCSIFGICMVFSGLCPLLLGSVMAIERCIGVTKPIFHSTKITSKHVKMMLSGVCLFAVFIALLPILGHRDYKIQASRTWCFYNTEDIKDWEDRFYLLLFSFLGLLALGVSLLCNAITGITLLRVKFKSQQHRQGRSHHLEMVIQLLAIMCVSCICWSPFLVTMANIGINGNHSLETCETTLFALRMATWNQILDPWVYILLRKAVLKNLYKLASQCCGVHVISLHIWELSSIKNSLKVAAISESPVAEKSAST

[4] = Free plasma concentration in Sprague-Dawley rat at 1 to 10 mg/kg, po measured after 1.5 hrs; format: ADME, organism-based; details: in vivo, dose 1-10 mg/kg
[5] = target: T1, Prostaglandin E2 receptor EP1 subtype (Homo sapiens, UniProt P34995); assay: Antagonist activity at human EP1 receptor expressed in CHO cells assessed as increase in cAMP level incubated for 30 mins followed by agonist addition measured after 90 mins; format: functional, cell-based
T1 sequence (P34995 whole entry): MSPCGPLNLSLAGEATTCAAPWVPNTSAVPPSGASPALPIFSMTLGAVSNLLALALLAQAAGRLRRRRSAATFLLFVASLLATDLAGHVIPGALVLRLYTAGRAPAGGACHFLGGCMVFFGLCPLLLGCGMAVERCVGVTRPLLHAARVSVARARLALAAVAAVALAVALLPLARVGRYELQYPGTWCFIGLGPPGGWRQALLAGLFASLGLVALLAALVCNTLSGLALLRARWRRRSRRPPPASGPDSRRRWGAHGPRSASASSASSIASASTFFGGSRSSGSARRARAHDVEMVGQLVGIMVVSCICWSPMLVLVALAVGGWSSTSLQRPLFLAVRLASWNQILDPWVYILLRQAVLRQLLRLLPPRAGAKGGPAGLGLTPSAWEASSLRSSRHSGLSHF

Mus musculus = species: Mus musculus; assay: Induction of relaxation in PGE2-induced carbachol pre-contracted C57BL/6 mouse trachea at 1 to 3 nM incubated for 30 mins; details: dose 1-3 nM
[6] = Oral bioavailability in Sprague-Dawley rat at 1 mg/kg; format: ADME, organism-based; details: in vivo
Canis lupus familiaris = species: Canis lupus familiaris; assay: Induction of relaxation in PGE2-induced carbachol pre-contracted rings of Beagle dog bronchioles at 3 to 100 nM incubated for 1 hr; format: functional, tissue-based; details: Bronchiole, dose 3-100 nM
How it was run: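 Beagle bronchiole rings held at 1 g tension in Krebs at 37°C (with propranolol and phentolamine), primed with 80 mM KCl. Rings were precontracted with 1 µM carbachol, then antagonist (3–100 nM) or vehicle was equilibrated for 1 h. Cumulative PGE2 relaxation curves followed, with final 10 µM nifedipine defining maximal relaxation. KB by the Lew and Angus method.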

Rattus norvegicus [7] = assay: Effect on butaprost induced cutaneous blood flow in po dosed Sprague-Dawley rat measured upto 95 mins; format: functional, organism-based; details: dose 1-10 mg/kg
How it was run: (§1)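 Sprague Dawley rats (442–515 g) dosed orally with compound or vehicle (0.5% methylcellulose/0.1% Tween 80, 1 mL/kg). About 1 h 25 min later rats were placed under isoflurane and the abdomen shaved. Baseline laser Doppler scans were taken every 5 min for 35 min. Then 10 µL s.c. PGE2 (3 µg/mL) or butaprost (30 µg/mL) was injected, and scanning continued 60 min. Responses were vehicle-subtracted and normalized to the final three baselines. Peak and AUC0–60 were calculated.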

Rattus norvegicus [8] = assay: Effect on butaprost-induced cutaneous blood flow in Sprague-Dawley rat assessed as reduction in mean cutaneous blood flow peak response by measuring AUC(0 to 60 mins) at 10 mg/kg, po measured upto 95 mins; format: functional; design: scale not given: the % may be the effect or the level left; details: 1.583 h; how it was run: as §1
[9] = target: T1, Prostaglandin E2 receptor EP1 subtype; assay: Agonist activity at human EP1 receptor expressed in CHO cells incubated for 30 mins; format: functional, cell-based
[10] = target: Prostaglandin E2 receptor EP4 subtype (Homo sapiens, UniProt P35408); assay: Agonist activity at human EP4 receptor expressed in CHO cells incubated for 30 mins; format: functional, cell-based
Prostaglandin E2 receptor EP4 subtype, sequence (P35408 whole entry, the tested form may be a part): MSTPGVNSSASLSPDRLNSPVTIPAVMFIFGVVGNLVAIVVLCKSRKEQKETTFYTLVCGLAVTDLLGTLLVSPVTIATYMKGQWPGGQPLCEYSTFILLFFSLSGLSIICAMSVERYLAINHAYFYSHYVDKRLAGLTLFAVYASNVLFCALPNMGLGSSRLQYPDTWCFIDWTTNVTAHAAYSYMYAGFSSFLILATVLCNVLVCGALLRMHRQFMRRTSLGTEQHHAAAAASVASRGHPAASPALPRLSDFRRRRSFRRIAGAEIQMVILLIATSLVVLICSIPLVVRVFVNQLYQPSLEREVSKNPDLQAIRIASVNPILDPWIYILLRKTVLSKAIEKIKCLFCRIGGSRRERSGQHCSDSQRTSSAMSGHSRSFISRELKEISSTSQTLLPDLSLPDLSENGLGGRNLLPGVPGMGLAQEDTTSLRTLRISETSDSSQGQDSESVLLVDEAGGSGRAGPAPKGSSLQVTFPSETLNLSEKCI
How it was run: (§2)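 Reporter CHO cells (CRE β-lactamase host) stably expressing the human receptor, suspended in DMEM at 1 × 10^6 cells/mL. Compound in PBS/DMSO/pluronic buffer, preincubated with cells for 30 min at 37°C. In antagonist mode, agonist was then added for 90 min at 37°C; agonist mode used buffer instead. Cells were lysed by freezing, and cAMP was read by DiscoveRx enzyme-fragment luminescence after 4–20 h. Four-parameter logistic fit.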

Thromboxane A2 receptor = target: T2, Thromboxane A2 receptor (Homo sapiens, UniProt P21731); assay: Displacement of [3H]-Iloprost from human TP receptor assessed as inhibition constant incubated for 2 hrs by TopCount NXT counter based analysis
T2 sequence (P21731 whole entry): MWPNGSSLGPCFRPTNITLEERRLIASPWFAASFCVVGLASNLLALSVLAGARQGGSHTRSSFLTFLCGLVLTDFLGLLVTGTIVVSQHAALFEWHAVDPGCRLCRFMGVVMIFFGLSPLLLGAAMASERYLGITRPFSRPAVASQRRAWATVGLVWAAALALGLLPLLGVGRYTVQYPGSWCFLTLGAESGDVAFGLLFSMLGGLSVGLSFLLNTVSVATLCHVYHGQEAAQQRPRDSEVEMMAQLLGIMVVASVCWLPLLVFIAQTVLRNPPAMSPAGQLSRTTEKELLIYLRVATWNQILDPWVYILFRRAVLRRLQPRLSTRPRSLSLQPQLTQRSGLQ

[11] = Inhibition of EFS-induced contraction of human myometrium assessed as butaprost IC50 at 10 nM incubated for 60 mins (reference value: 27.8 nM); format: functional, tissue-based
How it was run: (§3)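 Human myometrial strips (donors aged 24–76) in a 15 mL Krebs bath at 37°C, under EFS at 15 V, 1.5 ms pulses, 10 s every 100 s, at a submaximal 15 Hz. Antagonist (10 or 100 nM) or vehicle was equilibrated for 60 min. Cumulative butaprost (0.1 nM–10 µM) or PGE2 (0.1 nM–3 µM) was given for at least five EFS responses per concentration. pKB was calculated from same-donor concentration ratios.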

[12] = Volume of distribution in Sprague-Dawley rat at 1 mg/kg, po; format: ADME, organism-based; details: in vivo
Rattus norvegicus [13] = assay: Effect on butaprost-induced cutaneous blood flow in Sprague-Dawley rat assessed as reduction in mean cutaneous blood flow peak response at 10 mg/kg, po measured upto 95 mins; format: functional; design: scale not given: the % may be the effect or the level left; details: 1.583 h; how it was run: as §1
[14] = Induction of relaxation in PGE2-induced carbachol pre-contracted C57BL/6 mouse trachea at 1 to 3 uM incubated for 30 mins relative to control (reference value: 11 +/- 3.2%); format: functional; design: scale not given: the % may be the effect or the level left; details: dose 1-3 µM, 0.5 h
[15] = Induction of relaxation in PGE2-induced carbachol pre-contracted C57BL/6 mouse trachea at 100 nM incubated for 30 mins relative to control (reference value: 11 +/- 3.2%); format: functional; design: scale not given: the % may be the effect or the level left; details: 0.5 h
[16] = target: Prostaglandin E2 receptor EP2 subtype (Canis lupus familiaris) (UniProt Q9XT82); assay: Binding affinity to dog bronchiole EP2 receptor assessed as equilibrium binding constant incubated for 30 mins followed by agonist addition measured after 90 mins; format: tissue-based; details: filed as antagonist, time 120.0 min
Prostaglandin E2 receptor EP2 subtype (Canis lupus familiaris), sequence (Q9XT82 whole entry): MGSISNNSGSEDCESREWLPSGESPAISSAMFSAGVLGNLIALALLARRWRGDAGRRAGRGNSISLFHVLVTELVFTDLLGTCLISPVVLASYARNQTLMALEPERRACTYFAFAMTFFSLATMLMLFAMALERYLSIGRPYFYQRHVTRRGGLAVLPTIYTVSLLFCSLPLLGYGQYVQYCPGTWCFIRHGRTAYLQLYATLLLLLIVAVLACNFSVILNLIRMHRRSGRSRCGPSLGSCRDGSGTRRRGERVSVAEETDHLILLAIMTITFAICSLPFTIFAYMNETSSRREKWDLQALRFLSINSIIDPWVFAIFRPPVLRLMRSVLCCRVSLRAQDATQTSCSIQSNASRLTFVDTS

[17] = target: T3, Prostaglandin D2 receptor 2 (Homo sapiens, UniProt Q9Y5Y4); assay: Antagonist activity at human CRTH2 receptor incubated for 30 mins followed by agonist addition measured after 90 mins; format: functional
T3 sequence (Q9Y5Y4 whole entry): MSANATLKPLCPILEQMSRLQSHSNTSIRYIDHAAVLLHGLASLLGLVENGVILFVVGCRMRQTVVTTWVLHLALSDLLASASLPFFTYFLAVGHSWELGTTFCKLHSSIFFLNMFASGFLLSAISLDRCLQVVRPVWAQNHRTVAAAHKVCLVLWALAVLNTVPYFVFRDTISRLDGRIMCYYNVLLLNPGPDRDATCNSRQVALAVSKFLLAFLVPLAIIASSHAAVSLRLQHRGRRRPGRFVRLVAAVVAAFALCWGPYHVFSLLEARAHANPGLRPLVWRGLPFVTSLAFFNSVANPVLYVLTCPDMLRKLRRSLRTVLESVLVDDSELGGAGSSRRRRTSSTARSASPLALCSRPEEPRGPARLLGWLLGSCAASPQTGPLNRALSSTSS
How it was run: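 CHO reporter cells expressing human CRTH2, run in the DiscoveRx cAMP format. Compound preincubated with cells for 30 min at 37°C, then cells were stimulated with 8 µM forskolin plus agonist for 90 min at 37°C. Cells were lysed at −80°C and cAMP was read by luminescence. IC50 from an unconstrained four-parameter logistic fit.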

[18] = target: T4, Prostaglandin E2 receptor EP3 subtype (Homo sapiens, UniProt P43115); assay: Antagonist activity at human EP3 receptor expressed in CHO cells assessed as increase in cAMP level incubated for 30 mins followed by agonist addition measured after 90 mins; format: functional, cell-based
T4 sequence (P43115 whole entry): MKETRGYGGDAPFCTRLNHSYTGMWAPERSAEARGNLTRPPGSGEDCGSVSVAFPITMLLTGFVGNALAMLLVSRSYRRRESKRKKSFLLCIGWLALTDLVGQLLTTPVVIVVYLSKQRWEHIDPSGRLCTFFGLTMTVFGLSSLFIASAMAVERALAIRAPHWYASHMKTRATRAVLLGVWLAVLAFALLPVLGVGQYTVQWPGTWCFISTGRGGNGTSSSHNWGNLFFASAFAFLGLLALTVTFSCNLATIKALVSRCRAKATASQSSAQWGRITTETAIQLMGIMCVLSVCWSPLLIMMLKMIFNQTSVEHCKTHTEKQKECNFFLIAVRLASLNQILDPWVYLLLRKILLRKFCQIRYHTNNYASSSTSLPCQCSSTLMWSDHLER

[19] = Terminal half life in Sprague-Dawley rat at 1 mg/kg, po; format: ADME, organism-based; details: in vivo, read-out: beta t1/2 (converted)
[20] = target: T4, Prostaglandin E2 receptor EP3 subtype; assay: Agonist activity at human EP3 receptor expressed in CHO cells incubated for 30 mins; format: functional, cell-based
[21] = Inhibition of EFS-induced contraction of human myometrium assessed as butaprost IC50 at 100 nM incubated for 60 mins (reference value: 27.8 nM); format: functional, tissue-based; how it was run: as §3
[22] = target: T5, Prostaglandin D2 receptor (Homo sapiens, UniProt Q13258); assay: Antagonist activity at human DP1 receptor expressed in CHO cells incubated for 30 mins followed by agonist addition measured after 90 mins; format: functional, cell-based; how it was run: as §2
T5 sequence (Q13258 whole entry): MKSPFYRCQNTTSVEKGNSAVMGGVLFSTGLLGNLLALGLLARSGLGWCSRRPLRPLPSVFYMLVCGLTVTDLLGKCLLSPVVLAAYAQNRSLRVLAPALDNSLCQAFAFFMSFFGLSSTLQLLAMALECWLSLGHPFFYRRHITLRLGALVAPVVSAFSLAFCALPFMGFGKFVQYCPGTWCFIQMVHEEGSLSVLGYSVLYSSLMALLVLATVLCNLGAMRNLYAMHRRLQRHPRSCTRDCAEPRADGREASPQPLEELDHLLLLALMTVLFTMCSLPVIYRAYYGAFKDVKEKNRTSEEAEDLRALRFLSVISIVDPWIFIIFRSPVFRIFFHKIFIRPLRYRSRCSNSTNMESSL

[23] = target: Prostaglandin E2 receptor EP2 subtype (Mus musculus) (UniProt Q62053); assay: Binding affinity to mouse trachea EP2 receptor assessed as equilibrium binding constant incubated for 30 mins followed by agonist addition measured after 90 mins; format: tissue-based; details: filed as antagonist, time 120.0 min
Prostaglandin E2 receptor EP2 subtype (Mus musculus), sequence (Q62053 whole entry): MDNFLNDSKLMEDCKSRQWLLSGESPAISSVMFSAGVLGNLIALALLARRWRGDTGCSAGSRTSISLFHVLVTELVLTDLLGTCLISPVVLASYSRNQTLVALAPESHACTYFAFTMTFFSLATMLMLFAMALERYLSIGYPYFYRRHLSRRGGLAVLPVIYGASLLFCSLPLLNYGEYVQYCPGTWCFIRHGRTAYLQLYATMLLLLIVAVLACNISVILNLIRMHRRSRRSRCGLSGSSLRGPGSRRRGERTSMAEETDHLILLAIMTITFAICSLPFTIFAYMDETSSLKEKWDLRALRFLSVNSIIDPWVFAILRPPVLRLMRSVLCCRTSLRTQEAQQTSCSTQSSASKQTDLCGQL

[24] = Free plasma concentration in Sprague-Dawley rat at 1 to 10 mg/kg, po measured after 3 hrs; format: ADME, organism-based; details: in vivo, dose 1-10 mg/kg
[25] = Induction of relaxation in PGE2-induced carbachol pre-contracted C57BL/6 mouse trachea incubated for 30 mins; format: functional, tissue-based
How it was run: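 Male C57BL/6 tracheal rings at 0.35 g tension in Krebs (95% O2/5% CO2, 37°C). Rings were precontracted with 10 µM carbachol before cumulative half-log PGE2 (0.1 nM–30 µM). Curves were repeated in the same ring after 30 min with 3 nM antagonist or DMSO, and 10 µM forskolin set maximal relaxation. pKB = log(CR−1) − log[B].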

Prostacyclin receptor = Prostacyclin receptor (Homo sapiens, UniProt P43119); assay: Displacement of [3H]-Iloprost from human IP receptor assessed as inhibition constant incubated for 2 hrs by TopCount NXT counter based analysis
Prostacyclin receptor, sequence (P43119 whole entry): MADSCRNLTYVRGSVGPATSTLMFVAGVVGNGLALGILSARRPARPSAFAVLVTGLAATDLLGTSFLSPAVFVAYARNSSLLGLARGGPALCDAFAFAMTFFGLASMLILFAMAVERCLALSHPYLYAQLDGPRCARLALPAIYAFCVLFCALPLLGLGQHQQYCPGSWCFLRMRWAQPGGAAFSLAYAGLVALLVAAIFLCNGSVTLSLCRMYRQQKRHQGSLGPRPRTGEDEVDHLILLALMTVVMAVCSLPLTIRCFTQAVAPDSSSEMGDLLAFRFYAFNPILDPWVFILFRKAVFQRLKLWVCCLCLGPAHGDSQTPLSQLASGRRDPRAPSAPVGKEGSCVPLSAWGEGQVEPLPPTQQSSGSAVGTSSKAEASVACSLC
How it was run: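 Radioligand displacement with [3H]iloprost (20 µL of a 100 nM stock), using HEK membranes expressing human IP (10 µg per well). Buffer was 10 mM HEPES, 10 mM MgCl2, 1 mM EDTA, pH 7.4, with top concentration 10 µM. Nonspecific binding was defined with 10 µM carbacyclin. Incubated 2 h at room temperature with shaking, then filtered on GF/B, washed cold and counted by scintillation. FP, TP and LTB4 assays were run externally.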

COc1ccc2cc(OCC3(C(=O)O)CN(C(=O)c4ccc(F)cc4)C3)ccc2c1 [PF-04418948]
CL/F [1]: 0.3 mL/min/kg
Ki [2]: 4.8 µM
Ki [3]: > 10 µM
Cp(f) [4]: 170 nM
IC50 [5]: > 10 µM
Activity (Mus musculus): Active
bioavailability [6]: 78%
Activity (Canis lupus familiaris): Active
Activity (Rattus norvegicus [7]): Dose-Dependent Effect
Activity (Rattus norvegicus [8]): 61%
EC50 [9]: > 10 µM
EC50 [10]: > 33.3 µM
Ki (Thromboxane A2 receptor): > 10 µM
IC50 [11]: 0.054 µM
Vd [12]: 0.1 L/kg
Activity (Rattus norvegicus [13]): 41%
Activity [14]: 73.5%
Activity [15]: 106.8%
Kb [16]: 0.0025 µM
IC50 [17]: 32 µM
IC50 [18]: > 10 µM
half-life [19]: 8.8 h
EC50 [20]: > 10 µM
IC50 [21]: 0.353 µM
IC50 [22]: > 32.8 µM
Kb [23]: 0.0013 µM
Cp(f) [24]: 94 nM
IC50 [25]: 0.0027 µM
Ki (Prostacyclin receptor): > 10 µM

Source: ChEMBL document CHEMBL5653608 (Br J Pharmacol, 2011)
